# In ChEMBL document CHEMBL3826914, “Selective photodepletion of malignant T cells in extracorporeal photopheresis with selenorhodamine photosensitizers” (Bioorg Med Chem, 2016):
# Test system: not listed separately
# Experiment: Drug extrusion in human CD4 positive cells assessed as change in mean fluorescence intensity at 5 x 10^-8 M preincubated for 20 mins followed by growth in photosensitizer-free media for 30 mins by flow cytometric analysis relative to control
# Assay type: cell-based
# Conditions: 0.5 h, 0.05 µM
row,Compound,Activity [%]
1,CN1CCC(C)(C)c2cc3c(cc21)[Se]c1cc2c(cc1=C3c1ccc(C(=S)N3CCCCC3)s1)C(C)(C)CC[N+]=2C.[Cl-],42.8

# Test system: not listed separately
# Experiment: Drug extrusion in human CD3 positive cells assessed as change in mean fluorescence intensity at 5 x 10^-8 M preincubated for 20 mins followed by growth in photosensitizer-free media for 30 mins by flow cytometric analysis relative to control
# Assay type: cell-based
# Conditions: 0.5 h, 0.05 µM
row,Compound,Activity [%]
1,CN1CCC(C)(C)c2cc3c(cc21)[Se]c1cc2c(cc1=C3c1ccc(C(=S)N3CCCCC3)s1)C(C)(C)CC[N+]=2C.[Cl-],40.1

# Test system: not listed separately
# Experiment: Drug uptake in SEB-stimulated human CD25 negative cells assessed as mean fluorescence intensity at 5 x 10^-8 M preincubated for 20 mins followed by growth in photosensitizer-free media for 30 mins by flow cytometric analysis relative to control
# Conditions: 0.5 h, 0.05 µM
row,Compound,Flu intensity [a.u.]
1,CN1CCC(C)(C)c2cc3c(cc21)[Se]c1cc2c(cc1=C3c1ccc(C(=S)N3CCCCC3)s1)C(C)(C)CC[N+]=2C.[Cl-],5400

# Test system: ABCB1
# Experiment: Passive permeability in dog MDCK2-MDR1 cells expressing ABCB1 at 5 uM after 30 mins in presence of compound 15 by LC-MS/MS analysis
# Assay type: ADME, cell-based, Canis lupus familiaris, MDCK-II
# Conditions: MDCK-MDR1, with compound 15 (concentration not stated), read-out: permeability
# Method in brief: (§1)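 MDR1-transfected MDCKII cells (passage 16–42) were seeded at 50,000 cells cm^-2 on Transwell filters and used on day 6. Monolayers were rinsed in DPBS with 10^-2 M HEPES, pH 7.4, at 37 °C. They were preincubated 30 min in 4.3 mg/mL BSA/DPBSH with or without 5×10^-6 M P-gp inhibitor. 5 μM dye was added apically or basolaterally and samples taken after 1 h at 37 °C with nutation. Quantitation was by LC-MS/MS; P_passive is the mean of P_AB and P_BA under full inhibition. Mean ± SD.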
row,Compound,"Papp at 0.5 h, 5 µM [×10⁻⁶ cm/s]"
1,CN1CCC(C)(C)c2cc3c(cc21)[Se]c1cc2c(cc1=C3c1ccc(C(=S)N3CCCCC3)s1)C(C)(C)CC[N+]=2C.[Cl-],< 0.1

# Test system: HuT78
# Experiment: Drug uptake in GFP expressing human HUT78 cells co-cultured with non-stimulated human PBMC cells assessed as change in mean fluorescence intensity at 7.5 x 10^-8 M after 20 mins followed by growth in photosensitizer-free media for 30 mins by flow cytometric analysis relative to control
# Assay type: cell-based
# Conditions: hut78, 0.5 h, 0.075 µM
row,Compound,Activity [%]
1,CN1CCC(C)(C)c2cc3c(cc21)[Se]c1cc2c(cc1=C3c1ccc(C(=S)N3CCCCC3)s1)C(C)(C)CC[N+]=2C.[Cl-],34.6

# Test system: not listed separately
# Experiment: Drug extrusion in SEB-stimulated human CD25 positive cells assessed as change in mean fluorescence intensity at 5 x 10^-8 M preincubated for 20 mins followed by growth in photosensitizer-free media for 30 mins by flow cytometric analysis relative to control
# Conditions: 0.5 h, 0.05 µM
row,Compound,Activity [%]
1,CN1CCC(C)(C)c2cc3c(cc21)[Se]c1cc2c(cc1=C3c1ccc(C(=S)N3CCCCC3)s1)C(C)(C)CC[N+]=2C.[Cl-],16.4

# Test system: not listed separately
# Experiment: Drug extrusion in SEB-stimulated human CD25 negative cells assessed as mean fluorescence intensity at 5 x 10^-8 M preincubated for 20 mins followed by growth in photosensitizer-free media for 30 mins by flow cytometric analysis relative to control
# Conditions: 0.5 h, 0.05 µM
row,Compound,Flu intensity [a.u.]
1,CN1CCC(C)(C)c2cc3c(cc21)[Se]c1cc2c(cc1=C3c1ccc(C(=S)N3CCCCC3)s1)C(C)(C)CC[N+]=2C.[Cl-],3700

# Test system: not listed separately
# Experiment: Drug extrusion in human CD8 positive cells assessed as change in mean fluorescence intensity at 5 x 10^-8 M preincubated for 20 mins followed by growth in photosensitizer-free media for 30 mins by flow cytometric analysis relative to control
# Assay type: cell-based
# Conditions: 0.5 h, 0.05 µM
row,Compound,Activity [%]
1,CN1CCC(C)(C)c2cc3c(cc21)[Se]c1cc2c(cc1=C3c1ccc(C(=S)N3CCCCC3)s1)C(C)(C)CC[N+]=2C.[Cl-],57.5

# Test system: not listed separately
# Experiment: (§2) Phototoxicity human CD3 positive cells co-cultured with GFP expressing human HUT78 cells assessed as cell survival at 7.5 x 10^-8 M preincubated 20 mins in photosensitizer media followed by growth in photosensitizer-free media for 30 mins measured 18 hrs after exposure to 5 J/cm2 irradiation by FACS analysis
# Assay type: cell-based
# Conditions: read-out: Survival
# Method in brief: (§3)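 Non-stimulated PBMCs from healthy donors (Ficoll-separated) were mixed 5:1 with GFP-transfected, sorted (>98%) HUT-78 cells. Cells took up 7.5×10^-8 M photosensitizer for 20 min, then spent 30 min in dye-free medium. They were exposed to 5 J cm^-2 light (600 nm LED) with rotation at 180 rpm. Survival was gated by FACS (GFP, CD3, CD4, CD8) 18 h later versus non-irradiated controls. Triplicate; mean ± SEM.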
row,Compound,"viability at 18 h, 0.075 µM [%]"
1,CN1CCC(C)(C)c2cc3c(cc21)[Se]c1cc2c(cc1=C3c1ccc(C(=S)N3CCCCC3)s1)C(C)(C)CC[N+]=2C.[Cl-],1.5

# Test system: HuT78
# Conditions: human, hut78, 0.5 h, 0.075 µM
row,Compound,Flu intensity [a.u.]
1,CN1CCC(C)(C)c2cc3c(cc21)[Se]c1cc2c(cc1=C3c1ccc(C(=S)N3CCCCC3)s1)C(C)(C)CC[N+]=2C.[Cl-],13800

# Test system: not listed separately
# Experiment: Drug extrusion in SEB-stimulated human CD25 positive cells assessed as mean fluorescence intensity at 5 x 10^-8 M preincubated for 20 mins followed by growth in photosensitizer-free media for 30 mins by flow cytometric analysis relative to control
# Conditions: 0.5 h, 0.05 µM
row,Compound,Flu intensity [a.u.]
1,CN1CCC(C)(C)c2cc3c(cc21)[Se]c1cc2c(cc1=C3c1ccc(C(=S)N3CCCCC3)s1)C(C)(C)CC[N+]=2C.[Cl-],12100

# Test system: ABCB1
# Experiment: Permeability from basolateral to apical side in dog MDCK2-MDR1 cells expressing ABCB1 at 5 uM after 30 mins in absence of compound 15 by LC-MS/MS analysis
# Assay type: ADME, cell-based, Canis lupus familiaris, MDCK-II
# Conditions: MDCK-MDR1, read-out: permeability
# Method in brief: as §1
row,Compound,"Papp B→A at 0.5 h, 5 µM [×10⁻⁶ cm/s]"
1,CN1CCC(C)(C)c2cc3c(cc21)[Se]c1cc2c(cc1=C3c1ccc(C(=S)N3CCCCC3)s1)C(C)(C)CC[N+]=2C.[Cl-],0.63

# Test system: ABCB1
# Experiment: Permeability from apical to basolateral side in dog MDCK2-MDR1 cells expressing ABCB1 at 5 uM after 30 mins in absence of compound 15 by LC-MS/MS analysis
# Assay type: ADME, cell-based, Canis lupus familiaris, MDCK-II
# Conditions: MDCK-MDR1, read-out: permeability
# Method in brief: as §1
row,Compound,"Papp A→B at 0.5 h, 5 µM [×10⁻⁶ cm/s]"
1,CN1CCC(C)(C)c2cc3c(cc21)[Se]c1cc2c(cc1=C3c1ccc(C(=S)N3CCCCC3)s1)C(C)(C)CC[N+]=2C.[Cl-],0.15

# Test system: not listed separately
# Experiment: Drug uptake in SEB-stimulated human CD25 positive cells assessed as mean fluorescence intensity at 5 x 10^-8 M preincubated for 20 mins followed by growth in photosensitizer-free media for 30 mins by flow cytometric analysis relative to control
# Conditions: 0.5 h, 0.05 µM
row,Compound,Flu intensity [a.u.]
1,CN1CCC(C)(C)c2cc3c(cc21)[Se]c1cc2c(cc1=C3c1ccc(C(=S)N3CCCCC3)s1)C(C)(C)CC[N+]=2C.[Cl-],14500

# Test system: ABCB1
# Experiment: Permeability from basolateral to apical side in dog MDCK2-MDR1 cells expressing ABCB1 at 5 uM after 30 mins in presence of compound 15 by LC-MS/MS analysis
# Assay type: ADME, cell-based, Canis lupus familiaris, MDCK-II
# Conditions: MDCK-MDR1, with compound 15 (concentration not stated), read-out: permeability
# Method in brief: as §1
row,Compound,"Papp B→A at 0.5 h, 5 µM [×10⁻⁶ cm/s]"
1,CN1CCC(C)(C)c2cc3c(cc21)[Se]c1cc2c(cc1=C3c1ccc(C(=S)N3CCCCC3)s1)C(C)(C)CC[N+]=2C.[Cl-],0.013

# Test system: not listed separately
# Experiment: N-octanol/water partition coefficient, logP of the compound at 23 degC after 1 hr by HPLC based shake flask method
# Assay type: physicochemical
# Conditions: not given
# Method in brief: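 Shake-flask method using 1-octanol: 3–5 min of mixing, then 1 h settling. Equilibration and measurement were at 23 °C, in triplicate.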
row,Compound,logP
1,CN1CCC(C)(C)c2cc3c(cc21)[Se]c1cc2c(cc1=C3c1ccc(C(=S)N3CCCCC3)s1)C(C)(C)CC[N+]=2C.[Cl-],3.7

# Test system: ABCB1
# Experiment: Permeability from apical to basolateral side in dog MDCK2-MDR1 cells expressing ABCB1 at 5 uM after 30 mins in presence of compound 15 by LC-MS/MS analysis
# Assay type: ADME, cell-based, Canis lupus familiaris, MDCK-II
# Conditions: MDCK-MDR1, with compound 15 (concentration not stated), read-out: permeability
# Method in brief: as §1
row,Compound,"Papp A→B at 0.5 h, 5 µM [×10⁻⁶ cm/s]"
1,CN1CCC(C)(C)c2cc3c(cc21)[Se]c1cc2c(cc1=C3c1ccc(C(=S)N3CCCCC3)s1)C(C)(C)CC[N+]=2C.[Cl-],0.051

# Test system: not listed separately
# Experiment: Drug extrusion in SEB-stimulated human CD25 negative cells assessed as change in mean fluorescence intensity at 5 x 10^-8 M preincubated for 20 mins followed by growth in photosensitizer-free media for 30 mins by flow cytometric analysis relative to control
# Conditions: 0.5 h, 0.05 µM
row,Compound,Activity [%]
1,CN1CCC(C)(C)c2cc3c(cc21)[Se]c1cc2c(cc1=C3c1ccc(C(=S)N3CCCCC3)s1)C(C)(C)CC[N+]=2C.[Cl-],30.7

# Test system: HuT78
# Experiment: as §2, with “in” for “human CD3 positive cells co-cultured with”, “HUT78 cells co-cultured with human PBMC” for “HUT78”
# Assay type: functional
# Conditions: HuT78, light or radiation study, read-out: Survival
# Method in brief: as §3
row,Compound,viability at 0.075 µM [%]
1,CN1CCC(C)(C)c2cc3c(cc21)[Se]c1cc2c(cc1=C3c1ccc(C(=S)N3CCCCC3)s1)C(C)(C)CC[N+]=2C.[Cl-],5.6

# Test system: HuT78
# Conditions: human, hut78, 0.5 h, 0.075 µM
# Remark: another data set of the same source
row,Compound,Flu intensity [a.u.]
1,CN1CCC(C)(C)c2cc3c(cc21)[Se]c1cc2c(cc1=C3c1ccc(C(=S)N3CCCCC3)s1)C(C)(C)CC[N+]=2C.[Cl-],11700
